The full list was thinned out, with hits kept by preference.
HUVEC prolif 384: blocks proliferation of human endothelial cells; HUVEC proliferation, CellTiter-Glo luminescence, 72 h; stronger effect = lower value; 86,000 compounds, 1.1% hits; viability, % at 10 µM (by protocol); AID 648;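 active = viability at or below 30%; inactive = viability above 30%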;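 note: 100% = median luminescence of DMSO-only cell control wells on each plate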
PTEN del growth: PTEN-deleted cell growth suppression | viability, % at 10 µM | HCT116 PTEN-null viability, CellTiter-Glo, 60 h; stronger effect = lower value | 140,000 compounds, 1.2% hits | AID 827;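 active = viability at or below a set limit, 4 SD under the median of all tested compounds, cut at about 3.7% in these data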;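 note: PTEN knockout HCT116 line with beta catenin targeted HCT116 as companion control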
Lung fibro prol: blocks proliferation of human lung fibroblasts; LL 47 human lung fibroblast viability, ATP luminescence; stronger effect = lower value; viability, % at 10 µM; 85,000 compounds, 1.1% hits; AID 719;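 active = viability at or below 50% in the single dose screen; inactive = viability above 50%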;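 note: compound exposure lasted 72 h before the ATP readout; 100% = median luminescence of untreated cell-only wells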
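Material: Human LL 47 lung fibroblast cells | Input: 1,150 cells/well | Buffer or medium: IMEM plus 15% FBS | Compound dosing: 0.1% DMSO in all compound wells | Times: Overnight cell rest, 72 h compound treatment at 37 °C | Signal: CellTiter-Glo luminescence measuring cellular ATP | Measure: % viability versus median cells-only luminescence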
HCT116 bCat-KO: beta-catenin-lacking colon tumor cell growth suppression; 140,000 compounds, 1.5% hits; HCT116 beta-catenin knockout viability, CellTiter-Glo, 60 h; stronger effect = lower value; viability, % at 10 µM;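 active = viability at or under a set limit, the compound median less 4 SD, cut at about 6% in these data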;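 note: 0% = Hyamine 1622 control at 20 µM and 100% = untreated cell control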
H69AR growth 86K: growth inhibitors of human H69AR lung tumor cells. 85,000 compounds, 6% hits. viability, % at 10 µM. H69AR lung tumor viability, ATP luminescence, 72 h; stronger effect = lower value. AID 598;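 active = viability at or below 40%; inactive = viability above 40%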;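 note: multidrug resistant small cell line overexpressing MRP-1 efflux transporter; 100% = mean luminescence of untreated control wells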
* marks the source's active call; other numbers are inactive results; . = no result given.

SMILES	HUVEC prolif 384	PTEN del growth	Lung fibro prol	HCT116 bCat-KO	H69AR growth 86K
COc1cc(OC)nc(Oc2ccccc2C(=O)Oc2cccc(C)c2)n1	.	95	.	100	.
CC1CCc2sc(C(=O)Nc3nnc(SCc4ccc(F)cc4)s3)cc2C1 (stereo not drawn)	82	94	105	92	77
Cc1ccc(C(=O)N2CCN(c3ncnc4c3cnn4-c3ccccc3)CC2)cc1	84	.	99	.	21*
COc1ccccc1N1CCN(CC(=O)Nc2cc(F)ccc2C)CC1	106	105	99	95	75
CC1(C)CC(=O)C(C2(O)C(=O)N(Cc3ccccc3)c3ccccc32)CO1 (stereo not drawn)	76	12	97	14	17*
Cc1ccc(N=c2oc3cc(O)ccc3cc2C(N)=O)cc1	47	79	82	73	39*
Cc1onc(-c2c(Cl)cccc2Cl)c1C(=O)N/N=C(\N)COc1ccc(Cl)cc1	.	9	.	5.9*	.
CN1CCN(C2=C(Cl)C(=O)C(c3cnc(N4CCCCC4)s3)=C(Cl)C2=O)CC1	70	1.6*	5.8*	1.7*	1.6*
CN1C(=O)/C(=C2\SC(N3CCCCCC3)=NC2=O)c2ccccc21	78	.	87	65	49
Oc1nc(Nc2cccc(Cl)c2)sc1/C=C1\C=Nc2ccccc21	.	68	.	70	.
CCCCNS(=O)(=O)c1ccc2nc(SCC(=O)Nc3sccc3C#N)[nH]c2c1	50	54	94	47	21*
Cc1cccc(Nc2nnc(SCC(=O)N(C)C3CCS(=O)(=O)C3)s2)c1C (stereo not drawn)	.	92	.	92	.
COc1ccccc1NC(=O)CSc1nnc(COc2ccc(Cl)cc2)n1Cc1ccco1	75	71	91	72	50
CCc1nnc(NC(=O)c2ccc(S(=O)(=O)N3CCCc4ccccc43)cc2)o1	58	14	67	18	20*
CN(C)CCCN(C(=O)c1ccc2c(c1)CCCC2)c1nc2ccc(Cl)cc2s1	.	2.7*	.	3.6*	.
CCOc1ccccc1C(=O)N1CCN(C(c2ccccc2)c2ccccc2)CC1	.	69	.	72	.
CCSC1=NC2(CCCCC2)Nc2sc3c(c21)CCCC3	78	84	89	82	2.2*
Cc1ccc(C)c(N2CCN(C(=O)Cc3cn(C)c4ccccc34)CC2)c1	82	84	97	84	69
CCOC(=O)C(=CN(CCc1ccccc1)CC(=O)OC)C(=O)OCC	.	99	.	91	.
COc1ccccc1N(CC(=O)Nc1cc(C)on1)S(=O)(=O)c1cccs1	97	.	103	.	82
COc1ccc(OCCn2cc(/C(N)=N/O)c3ccccc32)cc1	85	79	84	66	58
CC(C)CN(CC(C)C)C(=O)C12CCC(C)(C(=O)O1)C2(C)C (stereo not drawn)	109	96	99	86	100
CCOC(=O)C1CCN(c2ncnc3c2[nH]c2cccc(OC)c23)CC1	87	84	99	89	23*
Cc1ccc(C2c3c(oc4ccccc4c3=O)C(=O)N2c2nnc(C(C)C)s2)o1 (stereo not drawn)	58	103	100	92	8.4*
N#Cc1sc2nc(N3CCCCC3)c3c(c2c1N)CCCC3	7.4*	13	91	8	23*
SMILES	HUVEC prolif 384	PTEN del growth	Lung fibro prol	HCT116 bCat-KO	H69AR growth 86K
COCCNC(=O)c1cc(-c2ccccc2OC)on1	90	58	95	60	36*
Cc1cccc(C)c1NCc1nnc(SCC(=O)Nc2nc(-c3ccccc3)cs2)n1-c1ccccc1	.	57	.	54	.
COc1ccc2cc(/C=C/C(=O)c3ccco3)c(Cl)nc2c1	73	42	85	47	16*
C=CCNC(=O)c1ccccc1NC(=O)c1ccccc1C	97	1.0*	96	0.8*	83
Cc1nc(Nc2ccc(F)cc2)[nH]c(=O)c1CCC(C)C	75	49	.	62	6.7*
NC1=NC2(CCCCC2)N=C(Nc2ccc(F)cc2F)N1	.	94	.	107	.
COc1ccc(-c2cc(-c3ccc(OC)cc3)nc(-c3ccc4c(c3)NC(=O)CO4)c2)cc1	.	2.4*	.	2.7*	.
Cn1cc([N+](=O)[O-])c(C(=O)Nc2ccc(Br)cn2)n1	.	1.4*	.	2.7*	.
O=C(Nc1cccc(NC(=O)c2ccc(-c3cccc(Br)c3)o2)c1)c1ccco1	61	39	104	50	25*
COc1cccc(/C=N/NC(=O)C(=O)Nc2ccccc2OC(F)(F)C(F)F)c1O	.	12	.	13	.
Cc1ccc(/C=N/Nc2nc3ccccc3s2)o1	.	66	.	77	.
Cc1c(CCOC(=O)CC23CC4CC(CC(C4)C2)C3)sc[n+]1CC(=O)c1ccc(Br)cc1	2.2*	7	26*	4.8*	1.3*
O=C(OCC(=O)N1CCN(c2ccccc2)CC1)c1ccco1	109	96	94	96	29*
CCCc1nc2ccccc2c(C(=O)OCC(=O)Nc2ccc(S(=O)(=O)N3CCOCC3)cc2)c1CC	66	28	79	36	5.8*
O=c1[nH]c2ccccc2n2c(-c3ccncc3)nnc12	.	84	.	89	.
CC(=O)N(Cc1ccc(F)cc1)C1=C(NCc2ccccc2)C(=O)c2ccccc2C1=O	3.4*	1.2*	2.6*	1.4*	3.5*
COCCNC(=O)c1ccc2c(c1)NC(=O)CS2	93	87	96	93	92
O=C1c2ccccc2C2=Nc3ccccc3SC(c3ccc(Cl)cc3)C12 (stereo not drawn)	.	3.3*	.	3.7*	.
COCCn1c(SCC(=O)N2CCCc3ccccc32)nc2cccnc21	87	81	108	77	19*
Cc1cccc(N2CCN(C(=O)c3ccncc3)CC2C)c1 (stereo not drawn)	84	71	101	82	29*
C=CCOc1nc2c(c(=O)n(C)c(=O)n2C)n1Cc1ccccc1Cl	94	70	93	69	38*
COc1ccccc1NC(=O)COc1ccc(/C=N/NC(=O)CSCc2ccc(Cl)cc2)cc1	.	2.2*	.	3.2*	.
Cc1oc2c(c1C(=O)c1ccccc1)C(=O)C(=O)c1ccccc1-2	3.1*	1.5*	2.1*	1.2*	1.4*
O=C(Cc1cccs1)N/N=C/C(Br)=C/c1ccccc1	.	61	.	76	.
CCC(Oc1ccccc1)C(=O)O/N=C(\N)c1ccc(OC)c(OC)c1 (stereo not drawn)	.	90	.	95	.
O=C(CCSc1nc(-c2ccc3c(c2)OCO3)cc(C(F)(F)F)n1)NCc1ccccc1	91	80	99	83	23*
COc1cccc(CNc2ccc(N3CCC(C)CC3)cc2)c1OC	93	74	99	59	14*
COC(=O)c1ccc(-c2ncc(-c3cccc4ccccc34)o2)cc1	111	101	109	105	36*
CCCNC(=O)c1ccc(C2SCC(=O)N2CCc2ccccc2)cc1 (stereo not drawn)	.	83	.	83	.

Screens from PubChem BioAssay.
